Assay results from ChEMBL document CHEMBL4229473, “Discovery of novel leucyladenylate sulfamate surrogates as leucyl-tRNA synthetase (LRS)-targeted mammalian target of rapamycin complex 1 (mTORC1) inhibitors” (Bioorg Med Chem, 2018).
Calls of active or inactive are those of the source. The rule behind the calls is not given here.

Experiments:
[1] = target: Leucine--tRNA ligase, cytoplasmic (Homo sapiens) (UniProt Q9P2J5); assay: Inhibition of LRS-mediated mTORC1 activation in HEK293 cells assessed as decrease in leucine-induced S6K phosphorylation at T389 at 200 uM treated prior to leucine induction measured after 10 mins by Western blot method; format: cell-based
In short: (§1)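 HEK293 cells were pretreated at one fixed level: test agents at 200 μM, rapamycin at 100 nM or leucinol at 800 μM. mTORC1 was then activated by adding leucine for 10 min. Lysates were Western blotted for phospho-S6K, total S6K, LRS, mTOR and phospho-mTOR.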

[2] = target: Leucine--tRNA ligase, cytoplasmic (Homo sapiens) (UniProt Q9P2J5); assay: Inhibition of LRS-mediated mTORC1 activation in HEK293 cells assessed as decrease in leucine-induced S6K phosphorylation at T389 at 100 uM treated prior to leucine induction measured after 10 mins by Western blot method; format: cell-based
In short: (§2)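 Dose-dependent series in HEK293 cells. Compounds were given as pretreatment at several concentrations, then leucine was added for 10 min to activate mTORC1. Western blots were probed for phospho-S6K, S6K, LRS, mTOR and phospho-mTOR.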

HEK293 [3] = assay: Effect on S6K expression in HEK293 cells at 20 to 200 uM treated prior to leucine addition measured after 10 mins by Western blot method; format: functional, cell-based; conditions: Homo sapiens; in short: as §2
HEK293 [4] = assay: Effect on LRS expression in HEK293 cells at 20 to 200 uM treated prior to leucine addition measured after 10 mins by Western blot method; format: functional, cell-based; conditions: Homo sapiens; in short: as §2
HEK293 [5] = assay: Effect on mTOR expression in HEK293 cells at 20 to 200 uM treated prior to leucine addition measured after 10 mins by Western blot method; format: functional, cell-based; conditions: Homo sapiens; in short: as §2
[6] = target: Serine/threonine-protein kinase mTOR (Homo sapiens) (UniProt P42345); assay: Inhibition of mTOR phosphorylation in HEK293 cells at 20 to 200 uM treated prior to leucine addition measured after 10 mins by Western blot method; format: cell-based; in short: as §2
A549 = assay: Cytotoxicity against human A549 cells assessed as growth inhibition after 72 hrs by SRB assay; format: functional, cell-based; conditions: A549, 72 h
In short: (§3)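 Growth-inhibition IC50 values in a panel of cancer lines: A549 (lung), HCT116 (colon), K562 (leukemia), MDA-MB-231 (breast), SK-Hep-1 (liver) and SNU638 (stomach), plus MRC5 (described as normal lung epithelial cells). Etoposide was run in parallel as the positive control.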

HCT-116 = assay: Cytotoxicity against human HCT116 cells assessed as growth inhibition after 72 hrs by SRB assay; format: functional, cell-based; conditions: HCT-116, 72 h; in short: as §3
K562 = assay: Cytotoxicity against human K562 cells assessed as growth inhibition after 72 hrs by SRB assay; format: functional, cell-based; conditions: K562, 72 h; in short: as §3
MDA-MB-231 = assay: Cytotoxicity against human MDA-MB-231 cells assessed as growth inhibition after 72 hrs by SRB assay; format: functional, cell-based; conditions: MDA-MB-231, 72 h; in short: as §3
SK-HEP1 = assay: Cytotoxicity against human SKHEP1 cells assessed as growth inhibition after 72 hrs by SRB assay; format: functional, cell-based; conditions: SK-HEP1, 72 h; in short: as §3
SNU-638 = assay: Cytotoxicity against human SNU638 cells assessed as growth inhibition after 72 hrs by SRB assay; format: functional, cell-based; conditions: SNU-638, 72 h; in short: as §3
MRC5 = assay: Cytotoxicity against human MRC5 cells assessed as growth inhibition after 72 hrs by SRB assay; format: cell-based; conditions: MRC5, 72 h; in short: as §3
HEK293 [7] = assay: Effect on S6K expression in HEK293 cells at 200 uM treated prior to leucine addition measured after 10 mins by Western blot method; format: functional, cell-based; conditions: Homo sapiens; in short: as §1
HEK293 [8] = assay: Effect on LRS expression in HEK293 cells at 200 uM treated prior to leucine addition measured after 10 mins by Western blot method; format: functional, cell-based; conditions: Homo sapiens; in short: as §1
HEK293 [9] = assay: Effect on mTOR expression in HEK293 cells at 200 uM treated prior to leucine addition measured after 10 mins by Western blot method; format: functional, cell-based; conditions: Homo sapiens; in short: as §1
[10] = target: Serine/threonine-protein kinase mTOR (Homo sapiens) (UniProt P42345); assay: Inhibition of mTOR phosphorylation in HEK293 cells at 200 uM treated prior to leucine addition measured after 10 mins by Western blot method; format: cell-based; in short: as §1
[11] = target: Leucine--tRNA ligase, cytoplasmic (Homo sapiens) (UniProt Q9P2J5); assay: Inhibition of LRS-mediated mTORC1 activation in HEK293 cells assessed as decrease in leucine-induced S6K phosphorylation at T389 at 100 nM treated prior to leucine induction measured after 10 mins by Western blot method; format: cell-based; in short: as §1
[12] = target: Leucine--tRNA ligase, cytoplasmic (Homo sapiens) (UniProt Q9P2J5); assay: Inhibition of LRS aminooleucylation in HEK293 cells assessed as residual activity; format: cell-based
[13] = target: Leucine--tRNA ligase, cytoplasmic (Homo sapiens) (UniProt Q9P2J5); assay: Inhibition of LRS-mediated mTORC1 activation in HEK293 cells assessed as decrease in leucine-induced S6K phosphorylation at T389 treated prior to leucine induction measured after 10 mins by Western blot method; format: cell-based; in short: as §2
[14] = target: Leucine--tRNA ligase, cytoplasmic (Homo sapiens) (UniProt Q9P2J5); assay: Inhibition of LRS-mediated mTORC1 activation in HEK293 cells assessed as decrease in leucine-induced S6K phosphorylation at T389 at 800 uM treated prior to leucine induction measured after 10 mins by Western blot method; format: cell-based; in short: as §1

Leucine--tRNA ligase, cytoplasmic (Homo sapiens), sequence (Q9P2J5 whole entry, looked up): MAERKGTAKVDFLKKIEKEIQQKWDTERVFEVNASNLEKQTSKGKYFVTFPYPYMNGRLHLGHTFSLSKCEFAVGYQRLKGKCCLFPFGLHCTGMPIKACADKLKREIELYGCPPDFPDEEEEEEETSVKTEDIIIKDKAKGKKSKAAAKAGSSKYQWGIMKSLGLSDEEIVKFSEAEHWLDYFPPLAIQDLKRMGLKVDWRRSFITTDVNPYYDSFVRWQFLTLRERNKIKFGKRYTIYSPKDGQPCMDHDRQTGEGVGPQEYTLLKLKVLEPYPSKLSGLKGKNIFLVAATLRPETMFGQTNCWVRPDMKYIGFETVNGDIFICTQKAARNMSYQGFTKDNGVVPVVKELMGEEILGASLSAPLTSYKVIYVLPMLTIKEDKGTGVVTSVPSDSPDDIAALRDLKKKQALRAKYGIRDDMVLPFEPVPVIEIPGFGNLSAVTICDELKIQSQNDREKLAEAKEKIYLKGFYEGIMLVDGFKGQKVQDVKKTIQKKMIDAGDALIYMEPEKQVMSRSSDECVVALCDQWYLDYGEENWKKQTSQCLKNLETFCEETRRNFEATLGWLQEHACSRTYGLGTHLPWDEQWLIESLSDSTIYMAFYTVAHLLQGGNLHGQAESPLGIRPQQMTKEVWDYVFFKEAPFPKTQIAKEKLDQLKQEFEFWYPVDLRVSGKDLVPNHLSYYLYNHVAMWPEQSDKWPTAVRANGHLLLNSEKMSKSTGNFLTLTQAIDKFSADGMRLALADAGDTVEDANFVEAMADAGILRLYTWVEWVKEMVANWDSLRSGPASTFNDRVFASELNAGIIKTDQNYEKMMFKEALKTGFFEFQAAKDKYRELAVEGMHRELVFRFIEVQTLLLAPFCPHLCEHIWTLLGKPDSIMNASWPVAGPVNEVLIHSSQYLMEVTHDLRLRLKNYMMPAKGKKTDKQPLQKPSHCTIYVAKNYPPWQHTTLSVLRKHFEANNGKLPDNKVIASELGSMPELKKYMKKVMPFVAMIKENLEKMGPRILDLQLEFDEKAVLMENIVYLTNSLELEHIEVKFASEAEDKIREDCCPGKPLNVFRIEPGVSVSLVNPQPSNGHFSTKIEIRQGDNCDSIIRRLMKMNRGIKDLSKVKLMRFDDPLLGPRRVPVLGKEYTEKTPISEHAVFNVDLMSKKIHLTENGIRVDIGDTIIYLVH

Row | SMILES | inhibition [1] | inhibition [6] | inhibition [10] | Activity (HEK293 [3]) | Activity (HEK293 [4]) | Activity (HEK293 [5]) | IC50 (A549) [µM] | IC50 (HCT-116) [µM] | IC50 (K562) [µM] | IC50 (MDA-MB-231) [µM] | IC50 (SK-HEP1) [µM] | IC50 (SNU-638) [µM] | IC50 (MRC5) [µM] | Activity (HEK293 [7]) | Activity (HEK293 [8]) | Activity (HEK293 [9]) | other results
1 | CO[C@H]1C[C@@H]2CC[C@@H](C)[C@@](O)(O2)C(=O)C(=O)N2CCCC[C@H]2C(=O)O[C@H]([C@H](C)C[C@@H]2CC[C@@H](O)[C@H](OC)C2)CC(=O)[C@H](C)/C=C(\C)[C@@H](O)[C@@H](OC)C(=O)[C@H](C)C[C@H](C)/C=C/C=C/C=C/1C |  |  |  |  |  |  |  |  |  |  |  |  |  |  |  |  | inhibition [11]: Active
2 | COc1cc2ncnc(Nc3ccc(F)c(Cl)c3)c2cc1OC(=O)[C@@H](O)CC(C)C | inactive |  | inactive |  |  |  |  |  |  |  |  |  |  | inactive | inactive | inactive | 
3 | COc1cc2ncnc(Nc3ccc(F)c(Cl)c3)c2cc1OS(=O)(=O)NC(=O)[C@@H](O)CC(C)C | Active | inactive |  | inactive | inactive | inactive | 4.38 | 4.04 | 4.1 | 6.23 | 3.3 | 4.94 | 18.8 |  |  |  | inhibition [13]: Dose-dependent effect; Activity [12]: > 70%
4 | COc1cc2ncnc(Nc3ccc(F)c(Cl)c3)c2cc1OCCOS(=O)(=O)NC(=O)[C@@H](O)CC(C)C | inactive |  | inactive |  |  |  |  |  |  |  |  |  |  | inactive | inactive | inactive | 
5 | CC(C)C[C@H](N)CO |  |  |  |  |  |  |  |  |  |  |  |  |  |  |  |  | inhibition [14]: Active

More lines, main results first:

Row | inhibition [1] | inhibition [6] | inhibition [10] | SMILES | Activity (HEK293 [3]) | Activity (HEK293 [4]) | Activity (HEK293 [5]) | IC50 (A549) [µM] | IC50 (HCT-116) [µM] | IC50 (K562) [µM] | IC50 (MDA-MB-231) [µM] | IC50 (SK-HEP1) [µM] | IC50 (SNU-638) [µM] | IC50 (MRC5) [µM] | Activity (HEK293 [7]) | Activity (HEK293 [8]) | Activity (HEK293 [9]) | other results
6 | Active | inactive |  | COc1cc2ncnc(Nc3ccc(F)c(Cl)c3)c2cc1OCCOC(=O)[C@@H](N)CC(C)C | inactive | inactive | inactive | 3.59 | 3.97 | 4.01 | 3.65 | 1.94 | 3.86 | 1.87 |  |  |  | inhibition [2]: Active
7 | inactive |  | inactive | COc1cc2ncnc(Nc3ccc(F)c(Cl)c3)c2cc1OC(=O)[C@@H](N)CC(C)C |  |  |  |  |  |  |  |  |  |  | inactive | inactive | inactive | 
8 | Active |  | inactive | COc1cc2ncnc(Nc3ccc(F)c(Cl)c3)c2cc1OCCNC(=O)[C@@H](O)CC(C)C |  |  |  |  |  |  |  |  |  |  | inactive | inactive | inactive | 
9 | Active | inactive |  | COc1cc2ncnc(Nc3ccc(F)c(Cl)c3)c2cc1OCCNC(=O)[C@@H](N)CC(C)C | inactive | inactive | inactive | 2.79 | 4.24 | 3.83 | 4.59 | 2.21 | 2.97 | > 20 |  |  |  | inhibition [2]: inactive; Activity [12]: > 70%
10 | Active |  | inactive | COc1cc2ncnc(Nc3ccc(F)c(Cl)c3)c2cc1OS(=O)(=O)NC(=O)[C@@H](N)CC(C)C |  |  |  |  |  |  |  |  |  |  | inactive | inactive | inactive | 
11 | inactive |  | inactive | COc1cc2ncnc(Nc3ccc(F)c(Cl)c3)c2cc1OCCOS(=O)(=O)NC(=O)[C@@H](N)CC(C)C |  |  |  |  |  |  |  |  |  |  | inactive | inactive | inactive | 
12 |  | inactive |  | COc1cc2ncnc(Nc3ccc(F)c(Cl)c3)c2cc1OCCOC(=O)[C@@H](O)CC(C)C | inactive | inactive | inactive | 3.16 | 3.12 | 3.89 | 2.05 | 1.39 | 3.41 | 1.12 |  |  |  | inhibition [13]: Dose-dependent effect; Activity [12]: > 70%
